Data as given in ChEMBL document CHEMBL4011624, “The 1,2,4-Triazolo[4,3-a]pyrazin-3-one as a Versatile Scaffold for the Design of Potent Adenosine Human Receptor Antagonists. Structural Investigations to Target the A2A Receptor Subtype” (J Med Chem, 2017).
The source made the active and inactive calls. The calls are words filed in the database; no cut-off is given here.

Tests used:
Adenosine receptor A1 = biological target: T1, Adenosine receptor A1 (Homo sapiens, UniProt P30542); test: Displacement of [3H]CCPA from human adenosine receptor A1 expressed in CHO cell membranes after 3 hrs by microbeta scintillation counting method
T1 sequence (P30542 whole entry): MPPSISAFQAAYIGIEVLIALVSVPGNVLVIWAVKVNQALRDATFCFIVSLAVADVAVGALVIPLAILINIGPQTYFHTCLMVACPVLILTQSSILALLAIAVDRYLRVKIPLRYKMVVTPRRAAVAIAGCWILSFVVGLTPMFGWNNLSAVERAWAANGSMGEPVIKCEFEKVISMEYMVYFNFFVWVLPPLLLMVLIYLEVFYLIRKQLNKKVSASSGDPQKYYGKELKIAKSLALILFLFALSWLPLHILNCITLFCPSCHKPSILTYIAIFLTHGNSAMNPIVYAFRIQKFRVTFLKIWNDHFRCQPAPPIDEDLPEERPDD

Adenosine receptor A2a [1] = biological target: T2, Adenosine receptor A2a (Homo sapiens, UniProt P29274); test: Displacement of [3H]NECA from human adenosine receptor A2A expressed in CHO cell membranes after 3 hrs by microbeta scintillation counting method
Adenosine receptor A3 = biological target: T3, Adenosine receptor A3 (Homo sapiens, UniProt P0DMS8); test: Displacement of [3H]HEMADO from human adenosine receptor A3 expressed in CHO cell membranes after 3 hrs by microbeta scintillation counting method
T3 sequence (P0DMS8 whole entry): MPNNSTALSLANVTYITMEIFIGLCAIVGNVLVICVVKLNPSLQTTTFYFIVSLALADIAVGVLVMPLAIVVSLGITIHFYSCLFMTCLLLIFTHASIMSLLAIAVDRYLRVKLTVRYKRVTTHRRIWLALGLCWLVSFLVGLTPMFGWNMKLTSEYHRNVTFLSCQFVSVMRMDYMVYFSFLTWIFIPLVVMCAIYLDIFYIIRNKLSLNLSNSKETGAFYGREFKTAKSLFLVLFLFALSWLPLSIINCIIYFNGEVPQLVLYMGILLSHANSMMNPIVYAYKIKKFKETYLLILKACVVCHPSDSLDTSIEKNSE

Adenosine receptor A2b = biological target: T4, Adenosine receptor A2b (Homo sapiens, UniProt P29275); test: Antagonist activity at human adenosine receptor A2B expressed in CHO cell membranes assessed as inhibition of NECA-induced increase of cAMP accumulation preincubated for 10 mins followed by NECA addition measured after 10 mins by GloSensor cAMP assay; type: functional, cell-based
T4 sequence (P29275 whole entry): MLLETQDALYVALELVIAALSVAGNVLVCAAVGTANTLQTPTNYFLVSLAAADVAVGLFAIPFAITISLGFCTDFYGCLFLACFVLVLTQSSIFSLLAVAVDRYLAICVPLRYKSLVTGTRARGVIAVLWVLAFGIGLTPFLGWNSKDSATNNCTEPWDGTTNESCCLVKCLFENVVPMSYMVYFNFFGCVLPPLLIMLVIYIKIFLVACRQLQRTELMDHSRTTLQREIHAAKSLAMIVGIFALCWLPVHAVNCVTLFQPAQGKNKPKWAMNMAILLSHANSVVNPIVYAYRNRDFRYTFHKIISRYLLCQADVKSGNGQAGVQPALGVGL
How it was run: (§1)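 Receptors stably transfected in CHO cells. Antagonism read as inhibition of the NECA-stimulated rise in cAMP levels. IC50 values were derived from dose-response curves.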

Adenosine receptor A2a [2] = biological target: T2, Adenosine receptor A2a; test: Antagonist activity at human adenosine receptor A2A expressed in CHO cell membranes assessed as inhibition of NECA-induced increase of cAMP accumulation preincubated for 10 mins followed by NECA addition measured after 10 mins by GloSensor cAMP assay; type: functional, cell-based; how it was run: as §1
SH-SY5Y [3] = test: Neuroprotective activity against MPP+-induced toxicity in human SH-SY5Y cells assessed as increase in cell viability at 15 nM pretreated for 1 hr followed by MPP+ addition measured after 24 hrs by Celltiter-Glo luminescent assay; type: functional, cell-based
How it was run: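 SH-SY5Y human neuroblastoma cells were exposed to MPP+ at 1.5 mM for 24 h, with test agent present, and cell viability was then measured. The MPP+ level was chosen from a pilot range of 50 μM to 3 mM over 24 h.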

SH-SY5Y [4] = test: Cytotoxicity against human SH-SY5Y cells assessed as increase in cell viability at 0.5 to 30 nM after 24 hrs by Celltiter-Glo luminescent assay; type: cell-based; details: 0.03 µM
SH-SY5Y [5] = test: Neuroprotective activity against MPP+-induced toxicity in human SH-SY5Y cells assessed as increase in cell viability at 15 nM pretreated for 1 hr followed by MPP+ addition measured after 24 hrs in the presence of human adenosine receptor A2A agonist CGS21680 by Celltiter-Glo luminescent assay; type: functional, cell-based
How it was run: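 SH-SY5Y cells were given MPP+ (1.5 mM, 24 h) plus test agent at 15 nM, together with the A2A agonist CGS21680 at 10 to 100 nM, and cell viability was then measured.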

T2 sequence (P29274 whole entry): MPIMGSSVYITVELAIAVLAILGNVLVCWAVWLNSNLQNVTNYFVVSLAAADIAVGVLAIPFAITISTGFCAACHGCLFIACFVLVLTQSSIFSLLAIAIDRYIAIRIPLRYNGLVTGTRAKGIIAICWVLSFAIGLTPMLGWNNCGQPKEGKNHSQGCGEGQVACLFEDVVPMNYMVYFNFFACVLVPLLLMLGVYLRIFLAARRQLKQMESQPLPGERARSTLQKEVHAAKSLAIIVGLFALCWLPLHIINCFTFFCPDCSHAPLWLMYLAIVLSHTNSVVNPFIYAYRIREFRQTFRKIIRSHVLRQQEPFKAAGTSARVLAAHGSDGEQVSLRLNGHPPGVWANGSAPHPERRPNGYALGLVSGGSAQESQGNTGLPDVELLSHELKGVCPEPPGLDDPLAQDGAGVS

Row | Structure (SMILES) | Ki (Adenosine receptor A1) [nM] | Ki (Adenosine receptor A2a [1]) [nM] | Ki (Adenosine receptor A3) [nM] | IC50 (Adenosine receptor A2b) [nM] | IC50 (Adenosine receptor A2a [2]) [nM] | Activity (SH-SY5Y [3]) | Activity (SH-SY5Y [4]) | Activity (SH-SY5Y [5])
1 | COc1ccc(-n2nc3c(N)nc(-c4ccccc4)cn3c2=O)cc1 | 20 | 78 | 117 | > 30000 |  |  |  | 
2 | Nc1nc(-c2ccc(OCC3CCC3)cc2)cn2c(=O)n(-c3ccccc3)nc12 | > 30000 | > 30000 | > 30000 | > 30000 |  |  |  | 
3 | COc1cccc(-c2cn3c(=O)n(-c4ccccc4)nc3c(N)n2)c1 | 44 | 6.8 | 42 | > 30000 |  |  |  | 
4 | Nc1nc(-c2cccc(OCc3ccccc3)c2)cn2c(=O)n(-c3ccccc3)nc12 | > 30000 | > 30000 | > 30000 | > 30000 |  |  |  | 
5 | Cc1cn2c(=O)n(-c3ccc(O)cc3)nc2c(N)n1 | 1000 | 1320 | 5160 | > 30000 |  |  |  | 
6 | Cc1cn2c(=O)n(-c3ccccc3)nc2c(N)n1 | 67 | 485 | 4370 | > 30000 |  |  |  | 
7 | C#CCOc1cccc(-c2cn3c(=O)n(-c4ccccc4)nc3c(N)n2)c1 | 45 | 5.1 | 67 | > 30000 |  |  |  | 
8 | COc1ccccc1-n1nc2c(N)nc(-c3ccccc3)cn2c1=O | 247 | 309 | 392 | > 30000 |  |  |  | 
9 | Nc1nc(-c2ccccc2)cn2c(=O)n(-c3ccccc3O)nc12 |  | 47 | 1560 | > 30000 |  |  |  | 
10 | Nc1nc(-c2ccc(OCc3ccccc3)cc2)cn2c(=O)n(-c3ccccc3)nc12 | 3700 | 708 | > 30000 | > 30000 |  |  |  | 
11 | Nc1nc(-c2ccccc2)cn2c(=O)n(-c3ccc([N+](=O)[O-])cc3)nc12 | 8.1 | 402 | > 30000 | > 30000 |  |  |  | 
12 | COc1ccc(-n2nc3c(N)nc(C)cn3c2=O)cc1 | 1740 | 1040 | 255 | > 30000 |  |  |  | 
13 | Nc1nc(-c2ccccc2)cn2c(=O)n(-c3ccccc3)nc12 | 13 | 10 | 11 | > 30000 |  |  |  | 
14 | Cc1cn2c(=O)n(-c3ccc(O)cc3)nc2c(=O)[nH]1 | 5740 |  | 229 | > 30000 |  |  |  | 
15 | COc1ccc(-n2nc3c(=O)[nH]c(C)cn3c2=O)cc1 | > 30000 | > 30000 | 50 | > 30000 |  |  |  | 

Further lines, with some results ahead:

Row | Ki (Adenosine receptor A1) [nM] | Ki (Adenosine receptor A2a [1]) [nM] | Ki (Adenosine receptor A3) [nM] | IC50 (Adenosine receptor A2b) [nM] | IC50 (Adenosine receptor A2a [2]) [nM] | Structure (SMILES) | Activity (SH-SY5Y [3]) | Activity (SH-SY5Y [4]) | Activity (SH-SY5Y [5])
16 | 18 | 138 | 429 | > 30000 |  | Nc1nc(-c2ccccc2)cn2c(=O)n(-c3ccc(O)cc3)nc12 |  |  | 
17 | > 30000 | > 30000 | 96 | > 30000 |  | O=c1[nH]c(-c2ccccc2)cn2c(=O)n(-c3ccccc3)nc12 |  |  | 
18 | > 30000 | 7.4 | > 30000 | > 30000 |  | CC(C)Oc1ccc(-c2cn3c(=O)n(-c4ccccc4)nc3c(N)n2)cc1 |  |  | 
19 | 14 | 3.5 | 134 | > 30000 |  | Nc1nc(-c2cccc(O)c2)cn2c(=O)n(-c3ccccc3)nc12 |  |  | 
20 | > 30000 | 10.6 | > 30000 | > 30000 |  | C#CCOc1ccc(-c2cn3c(=O)n(-c4ccccc4)nc3c(N)n2)cc1 |  |  | 
21 | > 30000 | > 30000 | 60 | > 30000 |  | Cc1cn2c(=O)n(-c3ccccc3)nc2c(=O)[nH]1 |  |  | 
22 | > 30000 | > 30000 | > 30000 | > 30000 |  | Cc1ccc(-c2cn3c(=O)n(-c4ccccc4)nc3c(=O)[nH]2)cc1 |  |  | 
23 | > 30000 | > 30000 | > 30000 | > 30000 |  | Nc1nc(-c2ccc(OCC3CC3)cc2)cn2c(=O)n(-c3ccccc3)nc12 |  |  | 
24 | > 30000 |  | > 30000 | > 30000 |  | CCCOc1ccc(-c2cn3c(=O)n(-c4ccccc4)nc3c(N)n2)cc1 |  |  | 
25 | > 30000 | > 30000 | 214 | > 30000 |  | COc1ccc(-n2nc3c(=O)[nH]c(-c4ccccc4)cn3c2=O)cc1 |  |  | 
26 | 8.9 | 3480 | 650 | > 30000 |  | Nc1ccc(-n2nc3c(N)nc(-c4ccccc4)cn3c2=O)cc1 |  |  | 
27 | > 30000 | > 30000 | > 30000 | > 30000 |  | COc1cccc(-c2cn3c(=O)n(-c4ccccc4)nc3c(=O)[nH]2)c1 |  |  | 
28 | 247 | 415 | 63 | > 30000 |  | Nc1ccc(-n2nc3c(=O)[nH]c(-c4ccccc4)cn3c2=O)cc1 |  |  | 
29 | 698 | 4070 | 1050 | > 30000 |  | O=c1[nH]c(-c2cccc(O)c2)cn2c(=O)n(-c3ccccc3)nc12 |  |  | 
30 | > 30000 | 7.2 | > 30000 | > 30000 | 180 | COc1ccc(-c2cn3c(=O)n(-c4ccccc4)nc3c(N)n2)cc1 | Active | Non-Toxic | inactive
31 | > 30000 | > 30000 | > 30000 | > 30000 |  | COc1ccc(-c2cn3c(=O)n(-c4ccccc4)nc3c(=O)[nH]2)cc1 |  |  | 
32 | > 30000 | > 30000 | > 30000 | > 30000 |  | Cc1ccc(-c2cn3c(=O)n(-c4ccccc4)nc3c(N)n2)cc1 |  |  | 
33 | 2140 | > 30000 | 5200 | > 30000 |  | COc1ccccc1-n1nc2c(=O)[nH]c(-c3ccccc3)cn2c1=O |  |  | 
34 | 129 | 387 | 0.37 | > 30000 |  | O=c1[nH]c(-c2ccccc2)cn2c(=O)n(-c3ccc(O)cc3)nc12 |  |  | 
35 | 616 | > 30000 | 207 | > 30000 |  | O=c1[nH]c(-c2ccc(O)cc2)cn2c(=O)n(-c3ccccc3)nc12 |  |  | 
36 | > 30000 | 2.9 | > 30000 | > 30000 | 98 | CCOc1ccc(-c2cn3c(=O)n(-c4ccccc4)nc3c(N)n2)cc1 |  |  | 
37 | 45 | 45 | 53 | > 30000 |  | Nc1nc(-c2ccc(O)cc2)cn2c(=O)n(-c3ccccc3)nc12 |  |  | 
38 | 1480 | > 30000 | 21600 | > 30000 |  | O=c1[nH]c(-c2ccccc2)cn2c(=O)n(-c3ccccc3O)nc12 |  |  | 
